Source: ChEMBL document CHEMBL1944564, “Discovery of a novel and potent class of F. tularensis enoyl-reductase (FabI) inhibitors by molecular shape and electrostatic matching” (J Med Chem, 2012)
pIC50: −log10 of the molar value. Values after ≈ are worked out from the molar mass of the structure shown.

Tests used:
[1] = Inhibition of N-terminus His-tagged Francisella tularensis subsp. Tularensis Schu4 […] expressed in Escherichia coli […] cells assessed as conversion of crotonyl-CoA and NADH to butyryl-CoA and NAD+ preincubated for 30 mins by measured fluorescence analysis; set-up: species or system Francisella tularensis subsp. tularensis SCHU S4
Method in brief: (§1)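 Recombinant N-terminal His-tagged F. tularensis FabI, expressed in E. coli BL21(DE3) and purified by Ni-affinity and size exclusion to >98%, was used at 0.2 μM. Inhibitor in DMSO was preincubated 30 min, then 200 μM crotonyl-CoA was added. The rate of decrease in NADH fluorescence (ex 340/em 450 nm) gave % inhibition versus a DMSO control.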

DL21 (DE3) = assay: Inhibition of N-terminus His-tagged Francisella tularensis subsp. Tularensis Schu4 […] expressed in Escherichia coli […] cells assessed as conversion of crotonyl-CoA and NADH to butyryl-CoA and NAD+ preincubated at 100 uM for 30 mins by fluorescence analysis; conditions: Francisella tularensis subsp. tularensis SCHU S4; method in brief: as §1
Escherichia coli [2] = assay: Antibacterial activity against Escherichia coli BW251113 after overnight incubation; format: functional
Method in brief: (§2)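 Broth microdilution in LB with 2-fold serial dilutions of compound and ciprofloxacin as control.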

Bacillus anthracis = assay: Antibacterial activity against Bacillus anthracis after overnight incubation; format: functional
Escherichia coli [3] = assay: Antibacterial activity against Escherichia coli BW251113 harboring TolC deletion mutation after overnight incubation; format: functional
Staphylococcus aureus [4] = assay: Antibacterial activity against Staphylococcus aureus after overnight incubation; format: functional; method in brief: as §2
Yersinia pestis = assay: Antibacterial activity against Yersinia pestis after overnight incubation; format: functional
Staphylococcus aureus [5] = assay: Antibacterial activity against methicillin-resistant Staphylococcus aureus after overnight incubation; format: functional; method in brief: as §2
Francisella tularensis = assay: Antibacterial activity against Francisella tularensis after overnight incubation; format: functional

Cc1ccc(Cn2cnc3ccccc32)cc1
pIC50 [1]: 4.05

Cc1cc2ncn(C(=O)c3cccc(Cl)c3)c2cc1C
pIC50 [1]: < 4.00

Brc1ccc(Cn2cnc3ccccc32)cc1
pIC50 [1]: 4.56

Fc1ccc(Cn2cnc3ccccc32)cc1
pIC50 [1]: < 4.00

Nc1ncc(Cc2ccc(Cl)cc2)s1
pIC50 [1]: 4.20 | inhibition (DL21 (DE3)): 49%

Clc1ccc(Cn2cnc3ccccc32)cc1
pIC50 [1]: 4.57 | inhibition (DL21 (DE3)): 70%

Nc1nc2ccccc2n1Cc1ccc(Cl)cc1
pIC50 [1]: < 4.00

COc1ccc(Cn2cnc3ccccc32)cc1
pIC50 [1]: 4.42

Cc1cc2ncn(Cc3ccc(Cl)cc3Cl)c2cc1C
pIC50 [1]: 6.15 | MIC (Escherichia coli [2]): > 200 mg/L | MIC (Bacillus anthracis): > 38 mg/L | MIC (Escherichia coli [3]): 19 mg/L (≈ 62.3 µM) | MIC (Staphylococcus aureus [4]): 38 mg/L (≈ 125 µM) | MIC (Yersinia pestis): > 38 mg/L | MIC (Staphylococcus aureus [5]): 38 mg/L (≈ 125 µM) | MIC (Francisella tularensis): 4.3 mg/L (≈ 14.1 µM)

Clc1ccc(Cn2cnc3ccccc32)c(Cl)c1
pIC50 [1]: 4.66

Cc1cc2ncn(Cc3ccc(Cl)c(Cl)c3)c2cc1C
pIC50 [1]: 6.52 | MIC (Escherichia coli [2]): > 200 mg/L | MIC (Bacillus anthracis): 9.4 mg/L (≈ 30.8 µM) | MIC (Escherichia coli [3]): 6.25 mg/L (≈ 20.5 µM) | MIC (Staphylococcus aureus [4]): 25 mg/L (≈ 81.9 µM) | MIC (Yersinia pestis): ≥ 50 mg/L | MIC (Staphylococcus aureus [5]): 50 mg/L (≈ 164 µM) | MIC (Francisella tularensis): 7.8 mg/L (≈ 25.6 µM)

Clc1ccc(Cn2cnc3ccccc32)cc1Cl
pIC50 [1]: 5.33 | MIC (Escherichia coli [2]): > 200 mg/L | MIC (Bacillus anthracis): 50 mg/L (≈ 180 µM) | MIC (Escherichia coli [3]): 25 mg/L (≈ 90.2 µM) | MIC (Staphylococcus aureus [4]): 50 mg/L (≈ 180 µM) | MIC (Yersinia pestis): 25 mg/L (≈ 90.2 µM) | MIC (Staphylococcus aureus [5]): 50 mg/L (≈ 180 µM) | MIC (Francisella tularensis): 17.2 mg/L (≈ 62.1 µM)

c1ccc(Cn2cnc3ccccc32)cc1
pIC50 [1]: < 4.00

O=C(c1ccc(Cl)cc1)n1cnc2ccccc21
pIC50 [1]: < 4.00

Cc1cc2ncn(Cc3ccc(Cl)cc3)c2cc1C
pIC50 [1]: 6.52 | MIC (Escherichia coli [2]): > 50 mg/L | MIC (Bacillus anthracis): > 50 mg/L | MIC (Escherichia coli [3]): 12.5 mg/L (≈ 46.2 µM) | MIC (Staphylococcus aureus [4]): > 50 mg/L | MIC (Yersinia pestis): > 50 mg/L | MIC (Francisella tularensis): 15.6 mg/L (≈ 57.6 µM)

O=C(NC(=O)c1cc(-c2ccc(Cl)cc2)oc1C(F)(F)F)c1ccccc1O
inhibition (DL21 (DE3)): 39%

Clc1cccc(Cn2cnc3ccccc32)c1
pIC50 [1]: 4.07

Cc1nc2ccccc2n1Cc1ccc(Cl)c(Cl)c1
pIC50 [1]: 5.49 | MIC (Escherichia coli [2]): 50 mg/L (≈ 172 µM) | MIC (Bacillus anthracis): 25 mg/L (≈ 85.9 µM) | MIC (Escherichia coli [3]): 25 mg/L (≈ 85.9 µM) | MIC (Staphylococcus aureus [4]): 50 mg/L (≈ 172 µM) | MIC (Yersinia pestis): ≥ 50 mg/L | MIC (Francisella tularensis): 9.4 mg/L (≈ 32.3 µM)
